The values below come from ChEMBL document CHEMBL1156125, “Pentacycle derivatives as cannabinoid CB1 receptor ligands” (Bioorg Med Chem Lett, 2009).

One data set deals with Cannabinoid receptor 1 (Rattus norvegicus, UniProt P20272). The data set is described as follows: Displacement of [3H]CP-55940 from CB1 receptor in Sprague-Dawley rat cerebellar membrane. The arrangement: species or system Cerebellum. In outline:
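Pelleted membranes were incubated with 3 nM [3H]CP55,940, 0.5% fatty-acid-free BSA and a range of ligand concentrations for 1 h at 30 °C. Bound ligand was filtered on PEI-soaked GF/B and counted by scintillation; IC50 reported.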

The next data set deals with Cannabinoid receptor 2 (Homo sapiens, UniProt P34972). The data set is described as follows: Displacement of [3H]WIN-552122 from human CB2 receptor expressed in CHOK1 cells. The class given is cell-based, CHO-K1. Put shortly: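 Membranes came from CHO K-1 cells transfected with human CB2 and were prepared in TME buffer (pH 7.4) with centrifugation at 48,000g. Competition used 3 nM [3H]WIN55,212-2 in TME with 0.5% fatty-acid-free BSA across a range of ligand concentrations, 1 h at 30 °C.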
Chain of Cannabinoid receptor 2 (P34972 whole entry): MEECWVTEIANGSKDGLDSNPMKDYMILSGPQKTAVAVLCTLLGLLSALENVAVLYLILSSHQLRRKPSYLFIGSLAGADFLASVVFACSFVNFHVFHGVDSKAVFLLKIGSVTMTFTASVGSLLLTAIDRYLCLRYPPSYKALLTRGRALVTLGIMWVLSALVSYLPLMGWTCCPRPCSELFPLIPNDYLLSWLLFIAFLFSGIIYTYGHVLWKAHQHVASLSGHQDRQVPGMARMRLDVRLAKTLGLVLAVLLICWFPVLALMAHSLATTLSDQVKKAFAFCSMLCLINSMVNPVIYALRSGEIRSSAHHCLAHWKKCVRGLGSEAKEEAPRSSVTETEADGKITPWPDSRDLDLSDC
A general note: Loss of bound radioactivity is the signal in a displacement assay; it reports binding, not function.

Data set [1] is described as follows: Selectivity ratio of IC50 for human CB2 to IC50 for rat CB1. In outline: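 Competitive radioligand binding in TME buffer (50 mM Tris–HCl, 1 mM EDTA, 3 mM MgCl2, pH 7.4) with 0.5% fatty-acid-free BSA, 1 h at 30 °C. rCB1 used male Sprague-Dawley rat cerebellar membranes with 3 nM [3H]CP55,940. hCB2 used membranes from CHO K-1 cells transfected with human CB2, with 3 nM [3H]WIN55,212-2. Bound ligand was filtered and counted by scintillation. Ratio = hCB2 IC50 / rCB1 IC50.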

Data set [2] can be described thus: Cmax in rat at 5 mg/kg, po after 1.3 hrs. The class given is ADME, organism-based. The arrangement: dose 5 mg/kg, route oral. The following applies: in vivo.
In the next data set the test system is Rattus norvegicus. The data set is described as follows: Systemic clearance in rat at 5 mg/kg, po. The arrangement: dose 5 mg/kg, route oral. The following applies: in vivo. The class given is ADME, organism-based.
Data set [3] can be described thus: Elimination half life in rat at 5 mg/kg, po. The class given is ADME, organism-based. The arrangement: dose 5 mg/kg, route oral. Particulars: in vivo, read-out: beta t1/2 (converted).
Data set [4] can be described thus: Oral bioavailability in rat at 5 mg/kg. The class given is ADME, organism-based. The following applies: in vivo.
The target in data set [5] is Cannabinoid receptor 1 (Homo sapiens) (UniProt P21554). The data set is described as follows: Binding affinity to human CB1 receptor expressed in CHO cells by luciferase reporter gene assay. (In general: In a reporter assay the amount or activity of a reporter protein is the signal.)
Chain of Cannabinoid receptor 1 (Homo sapiens) (P21554 whole entry, looked up): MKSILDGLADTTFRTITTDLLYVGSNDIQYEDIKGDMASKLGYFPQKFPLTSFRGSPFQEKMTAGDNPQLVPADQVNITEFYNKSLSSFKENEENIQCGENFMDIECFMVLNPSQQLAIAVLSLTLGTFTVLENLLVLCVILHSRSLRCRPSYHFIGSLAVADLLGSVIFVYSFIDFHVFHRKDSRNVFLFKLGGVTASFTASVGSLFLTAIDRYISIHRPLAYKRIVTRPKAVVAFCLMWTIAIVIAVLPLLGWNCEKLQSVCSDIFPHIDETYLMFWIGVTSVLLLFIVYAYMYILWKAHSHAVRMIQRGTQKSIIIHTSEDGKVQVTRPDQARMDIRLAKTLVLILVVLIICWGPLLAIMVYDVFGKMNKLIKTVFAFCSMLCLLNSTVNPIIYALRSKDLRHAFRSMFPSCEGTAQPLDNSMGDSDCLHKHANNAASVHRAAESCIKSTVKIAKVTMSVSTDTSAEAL

pIC50: −log10 of the molar value.

Chain of Cannabinoid receptor 1 (P20272 whole entry): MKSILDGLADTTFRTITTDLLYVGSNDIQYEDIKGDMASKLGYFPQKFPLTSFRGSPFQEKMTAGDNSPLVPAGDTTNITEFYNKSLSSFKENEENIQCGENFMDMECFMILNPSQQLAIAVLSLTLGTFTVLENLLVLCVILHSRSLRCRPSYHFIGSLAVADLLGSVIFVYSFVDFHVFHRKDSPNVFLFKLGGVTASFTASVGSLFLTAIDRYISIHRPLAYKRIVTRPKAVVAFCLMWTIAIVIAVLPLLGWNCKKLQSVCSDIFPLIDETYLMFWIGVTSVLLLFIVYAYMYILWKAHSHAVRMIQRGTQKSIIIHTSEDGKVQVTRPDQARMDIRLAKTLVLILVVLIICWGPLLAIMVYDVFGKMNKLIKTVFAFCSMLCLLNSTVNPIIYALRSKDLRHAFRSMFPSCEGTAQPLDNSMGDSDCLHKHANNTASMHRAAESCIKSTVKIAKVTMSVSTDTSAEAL

On Cannabinoid receptor 1, `Cc1nnc(-c2c(-c3nnc(C(C)(C)C)o3)nn(-c3ccc(Cl)cc3Cl)c2-c2ccc(Cl)cc2)o1` had a pIC50 of 8.19.
As for `Cc1nnc(-c2c(-c3nnc(C4(C(F)(F)F)CC4)o3)nn(-c3ccc(Cl)cc3Cl)c2-c2ccc(Cl)cc2)s1`, the pIC50 on Cannabinoid receptor 1 is 8.38.
The compound `Cc1nnc(-c2c(-c3nnc(C(C)(C)C)o3)nn(-c3ccc(Cl)cc3Cl)c2-c2ccc(Br)cc2)s1` gave a pIC50 at Cannabinoid receptor 1 of 8.43.
For `Cc1nnc(-c2c(-c3nnc(C4(c5ccc(Cl)cc5)CC4)o3)nn(-c3ccc(Cl)cc3Cl)c2-c2ccc(Cl)cc2)o1`, at Cannabinoid receptor 1, the pIC50 is 8.41.
Same read-out and setting: as for `Cc1nnc(-c2c(-c3nnc(C4(c5ccc(Cl)cc5)CC4)o3)nn(-c3ccc(Cl)cc3Cl)c2-c2ccc(Br)cc2)o1`, the figure is 8.31.
In the case of `Cc1nnc(-c2c(-c3nnc(C(C)(C)C)o3)nn(-c3ccc(Cl)cc3Cl)c2-c2ccc(Br)cc2)o1`, the negative-log IC50 (pIC50) at Cannabinoid receptor 1 is 8.59; at Cannabinoid receptor 2, 6.38. Besides, the Ratio IC50 in data set [1] came to 162.
`Cc1nnc(-c2c(-c3nnc(C4(c5ccc(Cl)cc5)CC4)s3)nn(-c3ccc(Cl)cc3Cl)c2-c2ccc(Br)cc2)s1`: the pIC50 is 8.43 on Cannabinoid receptor 1 and less than 5.00 at Cannabinoid receptor 2. The Ratio IC50 in data set [1] is greater than 2700.
`Cc1nnc(-c2c(-c3nnc(C4(c5ccc(Cl)cc5)CC4)o3)nn(-c3ccc(Cl)cc3Cl)c2-c2ccc(Cl)cc2)s1` had a pIC50 on Cannabinoid receptor 1 of 7.99.
Same read-out and setting: as for `Cc1nnc(-c2c(-c3nnc(C(C)(C)C)s3)nn(-c3ccc(Cl)cc3Cl)c2-c2ccc(Br)cc2)o1`, the figure is 8.31; as for `Cc1nnc(-c2c(-c3nnc(C4(c5ccc(Cl)cc5)CC4)s3)nn(-c3ccc(Cl)cc3Cl)c2-c2ccc(Cl)cc2)s1`, 8.52.
For the compound `Cc1nnc(-c2c(-c3nnc(C(C)(C)C)o3)nn(-c3ccc(Cl)cc3Cl)c2-c2ccc(Cl)cc2)s1`, the pIC50 on Cannabinoid receptor 1 is 8.55.
Regarding `Cc1nnc(-c2c(-c3nnc(C4(C(F)(F)F)CC4)s3)nn(-c3ccc(Cl)cc3Cl)c2-c2ccc(Cl)cc2)s1`, the pIC50 on Cannabinoid receptor 1 was 8.13.
The same measure, in the same setting: under `Cc1nnc(-c2c(-c3nnc(C4(C(F)(F)F)CC4)o3)nn(-c3ccc(Cl)cc3Cl)c2-c2ccc(Br)cc2)o1` stands 8.33; under `Cc1nnc(-c2c(-c3nnc(C4(c5ccc(Cl)cc5)CC4)o3)nn(-c3ccc(Cl)cc3Cl)c2-c2ccc(Br)cc2)s1`, 8.67; under `Cc1nnc(-c2c(-c3nnc(C4(C(F)(F)F)CC4)s3)nn(-c3ccc(Cl)cc3Cl)c2-c2ccc(Br)cc2)o1`, 8.31.
The compound `Cc1nnc(-c2c(-c3nnc(C4(c5ccc(Cl)cc5)CC4)s3)nn(-c3ccc(Cl)cc3Cl)c2-c2ccc(Cl)cc2)o1` gave a pIC50 at Cannabinoid receptor 1 of 8.49.
Same read-out and setting: as for `Cc1nnc(-c2c(-c3nnc(C4(C(F)(F)F)CC4)o3)nn(-c3ccc(Cl)cc3Cl)c2-c2ccc(Cl)cc2)o1`, the figure is 7.83.
As to `Cc1nnc(-c2c(-c3nnc(C4(C(F)(F)F)CC4)o3)nn(-c3ccc(Cl)cc3Cl)c2-c2ccc(Br)cc2)s1`, the pIC50 at Cannabinoid receptor 1 was 8.76; at Cannabinoid receptor 2, 6.61; in data set [5], 7.41. Further, the Ratio IC50 in data set [1] is 142. This compound also gave a Cmax in data set [2] of 30 ng/mL. The same compound yielded a clearance in the data set on Rattus norvegicus of 12.6 mL/min/kg. Besides, the half-life in data set [3] is 18.4 h. In data set [4], the bioavailability worked out at 7.2%.
For the compound `Cc1nnc(-c2c(-c3nnc(C4(C(F)(F)F)CC4)s3)nn(-c3ccc(Cl)cc3Cl)c2-c2ccc(Cl)cc2)o1`, the pIC50 on Cannabinoid receptor 1 is 7.57.
The same measure, in the same setting: under `Cc1nnc(-c2c(-c3nnc(C4(C(F)(F)F)CC4)s3)nn(-c3ccc(Cl)cc3Cl)c2-c2ccc(Br)cc2)s1` stands 8.38.
`Cc1nnc(-c2c(-c3nnc(C(C)(C)C)s3)nn(-c3ccc(Cl)cc3Cl)c2-c2ccc(Br)cc2)s1`: the pIC50 on Cannabinoid receptor 1 is 8.59; on Cannabinoid receptor 2 it was 6.37. For the same compound, the Ratio IC50 in data set [1] was 167.
On to `Cc1nnc(-c2c(-c3nnc(C4(c5ccc(Cl)cc5)CC4)s3)nn(-c3ccc(Cl)cc3Cl)c2-c2ccc(Br)cc2)o1`, for which, at Cannabinoid receptor 1, the pIC50 was 8.35.

For orientation: pIC50 means the IC50 on a negative log10 scale, so that one unit is a factor of ten. Lower therefore signals a large IC50. The term Cmax denotes the maximum level reached in the sampled fluid or tissue. By bioavailability is commonly meant dose-corrected exposure relative to a reference, in per cent.
